Data published in ChEMBL document CHEMBL1667803, “Inhibitory effects of ethacrynic acid analogues lacking the α,β-unsaturated carbonyl unit and para-acylated phenols on human cancer cells” (2011).
Active and inactive are the calls of the source. No cut-off for these calls is given here.

Columns and labels:
Format in all cases: functional
[1] = (§1) Inhibition of migration of human Hs578Ts(i)8 cells at 100 uM after 24 hrs
Method in brief: (§2)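 Wound-healing migration assay. Confluent monolayers were washed twice with PBS and scratched to leave a gap of about 1500 µm, then imaged. Fresh medium was added with or without compound, at concentrations set from the 24 h MTT assay. The wound was imaged again after 24 h. Migration was quantified against the earlier images as migratory velocity (µm/h).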

LNCaP C4-2B [2] = experiment: Inhibition of migration of human C4-2B cells at 100 uM after 24 hrs; method in brief: as §2
LNCaP C4-2B [3] = experiment: […] human C4-2B cells assessed as reduction in cell viability after 24 hrs
Method in brief: (§3)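 MTT viability assay. Cells seeded at 1.5×10^4 per well in medium with 5% FBS and penicillin/streptomycin, then grown 24 h at 37 °C in 5% CO2. Treated 24 h at 1, 5, 10, 20, 40, 60, 80 and 100 μM. Half the medium was removed before adding MTT, and optical density was read. Three independent experiments were run per concentration. OD80/IC20 (20% inhibition) was read from the graphs.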

[4] = […] human Hs578Ts(i)8 cells assessed as reduction in cell viability after 24 hrs; method in brief: as §3
Homo sapiens = organism: Homo sapiens; experiment: as §1; method in brief: as §2

SMILES | inhibition at 100 µM [1] [%] | inhibition at 100 µM (LNCaP C4-2B [2]) [%] | IC20 (LNCaP C4-2B [3]) [µM] | IC20 [4] [µM] | inhibition (LNCaP C4-2B [2]) | inhibition (Homo sapiens)
CCOC(=O)COc1ccc(C(=O)CC)c(C)c1 | 19 | 23 | > 100 | > 100 |  | 
CCC(=O)c1ccc(O)c(C)c1C | 17 |  | > 100 | > 100 | inactive | 
C=C(CC)C(=O)c1ccc(OCC(=O)O)c(Cl)c1Cl [ETHACRYNIC ACID] |  |  | 10 | 80 | inactive | inactive
CCC(=O)c1ccc(O)cc1C | 86 | 65 | > 100 | > 100 |  | 
CCCC(=O)c1ccc(OCC(=O)OCC)c(C)c1C |  |  | 50 | > 100 | inactive | inactive
CCC(=O)c1ccc(O)cc1 [PAROXYPROPIONE] | 28 | 25 | > 100 | > 100 |  | 
CCC(=O)c1ccc(OCC(=O)O)c(C)c1C |  |  | > 100 | > 100 | inactive | inactive
CCCC(=O)c1ccc(OCC(=O)O)c(C)c1C |  |  | > 100 | > 100 | inactive | inactive
CCOC(=O)COc1ccc(C(=O)CC)c(C)c1C |  |  | > 100 | > 100 | inactive | inactive
